In ChEMBL document CHEMBL3763015 (Bioorg Med Chem, 2016):
Calls of active or inactive are those of the source. The rule behind the calls is not given here.

Assays:
Cathepsin B (Bos taurus) [1] = molecular target: Cathepsin B (Bos taurus) (UniProt P07688); assay: Inhibition of bovine spleen cathepsin B using Z-Arg-Arg-MCA as substrate at 1 mM incubated for 10 mins
Outline: (§1)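 10 mU enzyme preincubated 10 min at 40 °C in 50 mM MES pH 6.0 with 2 mM DTT and 0.1% Brij-35. Z-Arg-Arg-MCA and inhibitor in DMSO were then added and incubated 10 min at 40 °C. Reaction stopped with sodium monochloroacetate/acetate buffer, pH 4.3. Screening was at 1.0 mM inhibitor; IC50 runs used 1 nM to 1 mM.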

Cathepsin B = Cathepsin B (Bos taurus, UniProt P07688); assay: Inhibition of bovine spleen cathepsin B using Z-Arg-Arg-MCA as substrate incubated for 10 mins; outline: as §1
HeLa = assay: Cytotoxicity against human HeLa cells assessed as cell death at 200 uM by […]; assay type: cell-based
Outline: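 HeLa cells were grown in DMEM with 5% FBS and 1% penicillin–streptomycin. 100 μl of 5000 cells/ml was seeded and held 24 h at 37 °C, 5% CO2. Compound at 200 μM, with rotenone control, was added for 24 h. WST-8/1-methoxy PMS was added for 2 h, and absorbance read at 450 nm against 630 nm. Result reported as cell death ratio.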

Cathepsin B (Bos taurus) [2] = molecular target: Cathepsin B (Bos taurus) (UniProt P07688); assay: Competitive inhibition of bovine spleen cathepsin B using Z-Arg-Arg-MCA as substrate incubated for 10 mins by Lineweaver-Burk plot

Structure (SMILES)	inhibition (Cathepsin B (Bos taurus) [1])	IC50 (Cathepsin B)	Activity (HeLa)	inhibition (Cathepsin B (Bos taurus) [2])
COc1cc(/C=C/C(=O)N[C@H](COC(=O)c2ccccc2)C(=O)NC2CCCCC2)cc(OC)c1	22%			
O=C(/C=C/c1ccccc1)N[C@@H](COC(=O)CCc1ccccc1)C(=O)NC1CCCCC1	82%			
COc1cc(/C=C/C(=O)N[C@H](COC(=O)c2ccccc2)C(=O)NC2CCCCC2)cc(OC)c1OC	70%	500 µM		
COc1cccc(/C=C/C(=O)N[C@@H](COC(=O)c2ccccc2)C(=O)NC2CCCCC2)c1	36%		< 20%	
COc1cc(/C=C/C(=O)N[C@@H](COC(=O)c2ccccc2)C(=O)NC2CCCCC2)cc(OC)c1OC	21%		< 20%	
O=C(/C=C/c1ccccc1)N[C@H](COC(=O)c1ccccc1)C(=O)NC1CCCCC1	inactive			
COc1cccc(/C=C/C(=O)N[C@H](COC(=O)c2ccccc2)C(=O)NC2CCCCC2)c1	44%			
COc1ccc(/C=C/C(=O)N[C@@H](COC(=O)c2ccccc2)C(=O)NC2CCCCC2)cc1OC	88%			
O=C(/C=C/c1ccc(OC(=O)c2ccccc2)cc1)N[C@H](COC(=O)c1ccccc1)C(=O)NC1CCCCC1	19%			
COc1cc(/C=C/C(=O)N[C@@H](COC(=O)c2ccccc2)C(=O)NC2CCCCC2)cc(OC)c1	inactive		< 20%	
O=C(/C=C/c1ccccc1)N[C@@H](COC(=O)c1ccccc1)C(=O)NC1CCCCC1	34%		< 20%	
COc1ccccc1/C=C/C(=O)N[C@@H](COC(=O)c1ccccc1)C(=O)NC1CCCCC1	67%	170 µM		Active
O=C(/C=C/c1ccc(OC(=O)c2ccccc2)cc1)N[C@@H](COC(=O)c1ccccc1)C(=O)NC1CCCCC1	35%		< 20%	
